# Bioassay records as filed in PubChem.
# SENP1 FRET inh: blocks the human SENP1 SUMO protease catalytic domain. 360,000 tested, 0.21% active. inhibition, % at 10 µM. recombinant SENP1 catalytic domain, CyPet-SUMO1-YPet FRET cleavage. Q9P0U3;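 active = inhibition at least 30% at 10 µM, raw YFP signal under a set limit, fluorescence ratio 0.5 to 1.5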;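 also: 0% = enzyme with DMSO and 100% = no enzyme wells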
#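 Assay system – human recombinant His6-tagged SENP1 catalytic domain enzyme · Input – SENP1 enzyme, 20 pM final · Buffer or medium – Tris pH 8 buffer plus EDTA, NaCl, BME, BSA, NP40, catalase · Schedule – 50 min reaction at room temperature · Technique – FRET read of cyan and yellow fluorescence · Control set – no-enzyme wells low, DMSO-plus-enzyme wells high control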
# SENP8 block-1: SENP8 protease inhibition | Q96LD8 | purified SENP8, Z-RLRGG-aminoluciferin cleavage, luminescence | inhibition, % at 10 µM | 330,000 tested, 1.2% active | AID 2540; in the data active = inhibition above about 50%
# Target sequence (Q96LD8 whole entry, looked up): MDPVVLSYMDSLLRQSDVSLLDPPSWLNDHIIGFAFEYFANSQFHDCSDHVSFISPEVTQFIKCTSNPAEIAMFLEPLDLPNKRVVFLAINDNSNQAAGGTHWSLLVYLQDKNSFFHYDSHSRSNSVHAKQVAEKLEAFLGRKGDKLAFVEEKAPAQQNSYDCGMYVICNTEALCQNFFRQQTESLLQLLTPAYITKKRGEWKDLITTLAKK
# SENP7 block: blocks the human protease SENP7; Q9BQF6; recombinant SENP7, Z-RLRGG-aminoluciferin luminescence, 40 min; inhibition, % at 5 µM; 330,000 tested, 1.5% active; AID 434973;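 active = inhibition above about 50% at the single test dose, limit read from the data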;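 also: plate controls were DMSO with enzyme for no effect and no enzyme buffer wells for full effect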
# Platelet DG rel: modulates dense granule release in human platelets; 300,000 tested, 0.22% active; inhibition, %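 (compounds screened at 7.5 µM in platelet-rich plasma)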; human platelet-rich plasma, SFLLRN dense granule ATP release, luminescence; AID 1663;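 active = mean replicate score, as percent of positive control, at or above 50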
# SENP6 block: SENP6 protease inhibition | Recombinant SENP6 catalytic domain, aminoluciferin luminescence | inhibition, % at 10 µM | 330,000 tested, 1.8% active;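 active = inhibition above about 50% at the single tested dose, limit read from the data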;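 also: plate controls were DMSO wells with enzyme for no effect and DMSO wells lacking enzyme for full effect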
# SENP8 block-2: inhibitors of human SENP8 protease; Q96LD8; recombinant SENP8, Nedd8 substrate fluorescence; inhibition, % at 20 µM; 360,000 tested, 0.64% active; in the data active = inhibition mostly above about 40%, no sharp cut-off; inactive = mostly below about 27%
# SENP8 inh conf: confirmation of human SENP8 protease inhibitors; shares compounds with SENP8 block-2; purified SENP8, Nedd8-AMC/pro-Nedd8 cleavage fluorescence, 30 min; inhibition, % at 25 µM; 1,400 tested, 15% active; AID 624319; in the data active = inhibition mostly above about 39%, no sharp cut-off; inactive = mostly below about 34%
# An asterisk follows results filed as active; . = not tested or not shown. A selection: hits, their analogues and other compounds. The true share with any hit is near 2.6%.
SMILES,SENP1 FRET inh,SENP8 block-1,SENP7 block,Platelet DG rel,SENP6 block,SENP8 block-2,SENP8 inh conf
COCCOC(=O)/C(C#N)=C/c1cn(Cc2ccccc2)nc1-c1cccnc1,1,0,6,1,11,19,.
O=C1c2cc(F)ccc2-n2c1nc1ccccc1c2=O,4,19,24,-1,43,42*,60*
Cc1cccc(-c2ccc([N+](=O)[O-])cc2CN2CCN(c3ncc(Cc4ccccc4)cn3)CC2)c1,1,.,.,.,.,8,.
CCC(NC(=S)NCc1ccccc1)C(=O)O (stereo not given),2,-1,0,11,1,48*,35
COCCCNc1nc2c(-c3ccc(Cl)cc3)nnn2c2ccccc12,-39,5,2,-3,2,-376,.
CC(=O)NS(=O)(=O)c1ccc(Nc2ccc([N+](=O)[O-])c3nonc23)cc1,12,0,4,-3,6,24*,26
CC(C)CCNC(=O)C1CC(c2ccc(C(F)(F)F)cc2)=NO1 (stereo not given),1,3,6,7,-12,12,.
Cc1ccccc1NC(=O)c1ccc2c(c1)N(C)CCS2,-3,15,8,0,33,-396,.
Cc1ccc(C(=O)NCc2ccccn2)c(Cl)c1,1,-6,-5,9,3,41*,22
CCn1c(CNc2ccc(OC)cc2)nnc1SCC(=O)N1CCCc2ccccc21,0,-8,0,-3,-12,34,.
CC1=[N+](C)N(c2ccccc2)C(=O)C1N=C/C=C/c1ccccc1 (stereo not given),-1,-11,-7,2,-21,42*,5
O=[N+]([O-])c1ccc(Nc2ccccc2)c2nonc12,21,-9,1,-2,-3,49*,17
CCOC(=O)c1c(C)nc2c(c1-c1cc(OC)ccc1OC)C(=O)CC(C)(C)C2,-1,-12,4,-5,-16,44*,14
CCCNC(=O)CN(C)C(=O)c1n[nH]c2ccccc12,2,1,5,-1,-9,43*,15
Cc1cc2ccccn2c1C(=O)c1ccccc1F,1,6,-1,12,-12,41*,-5
CC(=O)Nc1cccc(N2C(=O)CC(Cc3ccccc3)C2=O)c1 (stereo not given),-1,12,5,57*,19,13,.
CC(=O)c1cccc(NC(=O)COC(=O)c2ccc3c(c2)OCCO3)c1,0,-3,5,2,-1,42*,-3
C(=N\Nc1nncc2ccccc12)/c1ccccn1,3,23,20,35,44,29,.
CC(C)(C)C(=O)NCCCc1nc2ccccc2n1CCCOc1ccc(Cl)cc1,1,-2,6,-75,-14,41*,25
COc1cc(/C=C2\C(=O)N(c3ccc(NC(C)=O)cc3)N=C2c2ccccc2)ccc1O,2,5,33,-5,32,10,.
CCc1nc2ccc(C(=O)NCCN3CCCC3)cn2c1N(C)Cc1ccc(OC)cc1,-38,.,.,.,.,-22,.
Cc1cc(Nc2ccccc2)c2c([N+](=O)[O-])cc(C)c(C)c2n1,-2,4,6,1,7,45*,2
CCC(C)C(NS(=O)(=O)c1ccc(C)cc1)C(=O)NCCCN1CCOCC1 (stereo not given),2,-4,7,-6,-1,18,.
Cc1ccc(N2C(=O)[C@@H]3[C@H](C2=O)C2c4ccccc4C=CN2[C@@H]3C(=O)c2ccco2)cc1 (stereo not given in full),-25,.,.,.,.,49*,89*
COc1cccc(OCCNc2cc(N3CCCCC3)ccc2[N+](=O)[O-])c1,1,-3,-1,-1,-5,60*,16
